Like-named read-outs stand apart in the source and are kept apart here.
How the values were obtained:
Assay type in all cases: cell-based, human
[1] = test system: caspase-3/-7, -6, -8, -9 in LoVo cells; test: Caspase activation; settings: 12 or 24 hrs
How it was run: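 LoVo cells (10⁶) exposed 12 or 24 hrs, then lysed in 1% Triton X-100, sucrose, 5 mM EDTA, 10 mM Tris-HCl, 2 mM DTT (pH 7.6). Lysate protein incubated 60 min at 37°C with fluorogenic AMC substrates: Ac-DEVD (caspase-3/-7), Ac-VEID (-6), Ac-IETD (-8), Ac-LEHD (-9). AMC release read at ex 370/em 460 nm. Means of at least three independent experiments ± S.D.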

DLD1 cells = test: MTT cytotoxicity assay; settings: read-out: IC50 (μM) ± S.D. DLD1; 72 hrs treatment, MTT test
LoVo cells [2] = test: Nuclear DNA fragmentation ELISA; settings: 12 hr treatment, IC50 concentration
LoVo cells [3] = test: Alkaline single-cell gel electrophoresis assay; settings: 12 hrs, IC50 concentration
[4] = test system: cytochrome c release in LoVo cells; test: Cytochrome c release; settings: IC50 concentration, 12 hrs (CP also 6 and 24 hrs)
How it was run: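 LoVo cells (30 × 10⁶) were exposed to the test compound for 12 hrs. Cytochrome c release was then assessed by Western blotting. Values are means ± S.D. of at least three measurements.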

HCT-15 cells = test: MTT cytotoxicity assay; settings: read-out: IC50 (μM) ± S.D. HCT-15; 72 hrs treatment, MTT test
How it was run: (§1)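 Cells grown with 10% foetal calf serum, penicillin/streptomycin and 2 mM L-glutamine (HCT-15 in RPMI, SW480 in DMEM). Exposed 72 hrs to increasing concentrations diluted from 1 mg/ml stocks in physiological solution, then MTT read-out. Mean absorbance per dose expressed as % of control versus concentration. IC50 from four-parameter logistic fit. Means ± S.D. of at least three measurements.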

HFF-1 fibroblasts = test: MTT cytotoxicity assay, non-tumour cells; settings: read-out: IC50 (μM) ± S.D. HFF-1, 72 hrs treatment, MTT test
LoVo cells [5] = test: MTT cytotoxicity assay; settings: read-out: IC50 (μM) ± S.D. LoVo, MTT test
SW480 cells = test: MTT cytotoxicity assay; settings: read-out: IC50 (μM) ± S.D. SW480; 72 hrs treatment, MTT test
How it was run: as §1

MRC-5 fibroblasts = test: MTT cytotoxicity assay, non-tumour cells; settings: read-out: IC50 (μM) ± S.D. MRC-5, 72 hrs treatment, MTT test
LoVo–OxPt cells = test: MTT cytotoxicity assay, oxaliplatin-resistant cells; settings: read-out: IC50 (μM) ± S.D. LoVo–OxPt; 48 hrs treatment, MTT test

Compound	caspase-3/-7, -6, -8, -9 activity (free AMC) [1]	IC50 (DLD1 cells) [µM]	increase in histone-DNA formation compared to controls (LoVo cells [2])	comet appearance / electrophoretic migration of DNA fragments (LoVo cells [3])	cytochrome c release [4]	IC50 (HCT-15 cells) [µM]	IC50 (HFF-1 fibroblasts) [µM]	IC50 (LoVo cells [5]; 48 hrs treatment) [µM]	IC50 (LoVo cells [5]; 72 hrs treatment) [µM]	IC50 (SW480 cells) [µM]	IC50 (MRC-5 fibroblasts) [µM]	IC50 (LoVo–OxPt cells) [µM]
O=C1[O][Pt]2([NH][C@@H]3CCCC[C@H]3[NH]2)[O]C1=O [OxPt, oxaliplatin]	substantial activation of all caspases	5.81 ± 1.93	roughly 30 fold	significant increase in comet appearance	substantial cytohrome c release	2.37 ± 0.58	27.1 ± 1.29	2.05 ± 0.43	0.33 ± 0.17	4.2 ± 0.75	23.9 ± 1.35	10.9 ± 1.34
N.N.[Cl][Pt][Cl] [CisPt, Cisplatin]	–	8.01 ± 2.22	–	–	–	16.6 ± 2.63	23.4 ± 1.97	–	9.02 ± 1.34	25.2 ± 3.33	19.7 ± 1.31	–
